In brackets after ≈: the same amount, converted by molar mass.
Tests used:
[1] = test system: Escherichia coli; assay: Antimicrobial activity against Escherichia coli harboring gyrA L83, Y87, parC I80, G84 and parE A458 mutant gene by agar dilution method
[2] = test system: Escherichia coli; assay: Antimicrobial activity against Escherichia coli K-12 harboring gyrA L83, Y87 and parC I80, G84 mutant gene by agar dilution method; type: functional
[3] = test system: Escherichia coli; assay: Antimicrobial activity against Escherichia coli […] harboring gyrA L83, N87, parC I80, K84 and parE D460 mutant gene by agar dilution method; type: functional, K-12
Summary of the method: (§1)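 Clinical E. coli isolates, with topoisomerase QRDR genotype (gyrA, gyrB, parC, parE) found by PCR sequencing. MICs for ciprofloxacin, gatifloxacin, levofloxacin and norfloxacin were measured by CLSI agar dilution using a modified dilution scheme. Where the agar dilution MIC was <1 μg/ml, the value came from at least two Etest measurements.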

[4] = test system: Escherichia coli; assay: Antimicrobial activity against Escherichia coli K-12 harboring gyrA L83, Y87 and parC K84 mutant gene by agar dilution method; type: functional
[5] = test system: Escherichia coli; assay: Antimicrobial activity against Escherichia coli K-12 harboring gyrA L83, Y87 and parC I80 mutant gene by agar dilution method; type: functional
[6] = test system: Escherichia coli; assay: Antimicrobial activity against Escherichia coli K-12 harboring gyrA L83, N87 and parC I80, G84 mutant gene by agar dilution method; type: functional
[7] = test system: Escherichia coli; assay: Antimicrobial activity against […] harboring gyrA L83, N87, parC I80 and parE […] mutant gene by agar dilution method; type: functional, K-12
Summary of the method: as §1

[8] = test system: Escherichia coli; assay: Antimicrobial activity against Escherichia coli K-12 harboring by agar dilution method; type: functional
[9] = test system: Escherichia coli; assay: Antimicrobial activity against Escherichia coli […] harboring gyrA L83, N87, parC I80 and parE M464 mutant gene by agar dilution method; type: functional, K-12
Summary of the method: as §1

[10] = test system: Escherichia coli; assay: Antimicrobial activity against Escherichia coli K-12 harboring gyrA A83 mutant gene by agar dilution method; type: functional
[11] = test system: Escherichia coli; assay: Antimicrobial activity against Escherichia coli K-12 harboring gyrA L83, N87 and parC I80 mutant gene by agar dilution method; type: functional
[12] = test system: Escherichia coli; assay: Antimicrobial activity against Escherichia coli K-12 harboring gyrA L83, Y87 mutant gene by agar dilution method; type: functional
[13] = test system: Escherichia coli; assay: Antimicrobial activity against Escherichia coli K-12 harboring gyrA L83, N87 and parC K84 mutant gene by agar dilution method; type: functional
[14] = test system: Escherichia coli; assay: Antimicrobial activity against […] harboring gyrA L83, N87, gyrB T471 and parC I80, G84 mutant gene by agar dilution method; type: functional, K-12
Summary of the method: as §1

[15] = test system: Escherichia coli; assay: Antimicrobial activity against Escherichia coli […] harboring gyrA L83, Y87, parC I80 and parE A458 mutant gene by agar dilution method; type: functional, K-12
Summary of the method: as §1

[16] = test system: Escherichia coli; assay: Antimicrobial activity against Escherichia coli K-12 harboring gyrA L83, N87 mutant gene by agar dilution method; type: functional

Row | Structure (SMILES) | MIC [1] | MIC [2] | MIC [3] | MIC [4] | MIC [5] | MIC [6] | MIC [7] | MIC [8] | MIC [9] | MIC [10] | MIC [11] | MIC [12] | MIC [13] | MIC [14] | MIC [15] | MIC [16]
1 | O=C(O)c1cn(C2CC2)c2cc(N3CCNCC3)c(F)cc2c1=O [CIPROFLOXACIN] | 300 µg/mL (≈ 905 µM) | 40 µg/mL (≈ 121 µM) | 200 µg/mL (≈ 604 µM) | 500 µg/mL (≈ 1510 µM) |  |  |  |  |  |  |  |  |  |  |  | 
2 | COc1c(N2CCNC(C)C2)c(F)cc2c(=O)c(C(=O)O)cn(C3CC3)c12 (stereo unspecified) [GATIFLOXACIN] | 30 µg/mL (≈ 79.9 µM) | 10 µg/mL (≈ 26.6 µM) | 20 µg/mL (≈ 53.3 µM) | 30 µg/mL (≈ 79.9 µM) | 10 µg/mL (≈ 26.6 µM) | 10 µg/mL (≈ 26.6 µM) | 10 µg/mL (≈ 26.6 µM) | 0.007 µg/mL (≈ 0.0186 µM) | 20 µg/mL (≈ 53.3 µM) | 0.094 µg/mL (≈ 0.25 µM) | 10 µg/mL (≈ 26.6 µM) | 0.5 µg/mL (≈ 1.33 µM) | 30 µg/mL (≈ 79.9 µM) | 20 µg/mL (≈ 53.3 µM) | 20 µg/mL (≈ 53.3 µM) | 10 µg/mL (≈ 26.6 µM)
3 | C[C@H]1COc2c(N3CCN(C)CC3)c(F)cc3c(=O)c(C(=O)O)cn1c23.C[C@H]1COc2c(N3CCN(C)CC3)c(F)cc3c(=O)c(C(=O)O)cn1c23.O [LEVOFLOXACIN] | 200 µg/mL | 50 µg/mL | 50 µg/mL | 50 µg/mL | 10 µg/mL | 50 µg/mL | 20 µg/mL |  | 50 µg/mL | 0.168 µg/mL | 8 µg/mL | 2 µg/mL | 50 µg/mL | 30 µg/mL | 50 µg/mL | 10 µg/mL
4 | CCn1cc(C(=O)O)c(=O)c2cc(F)c(N3CCNCC3)cc21 [NORFLOXACIN] | 1000 µg/mL (≈ 3130 µM) | 100 µg/mL (≈ 313 µM) | 400 µg/mL (≈ 1250 µM) | 1000 µg/mL (≈ 3130 µM) | 50 µg/mL (≈ 157 µM) | 200 µg/mL (≈ 626 µM) | 50 µg/mL (≈ 157 µM) | 0.023 µg/mL (≈ 0.072 µM) | 400 µg/mL (≈ 1250 µM) | 0.194 µg/mL (≈ 0.608 µM) | 10 µg/mL (≈ 31.3 µM) | 8 µg/mL (≈ 25.1 µM) | 200 µg/mL (≈ 626 µM) | 200 µg/mL (≈ 626 µM) | 300 µg/mL (≈ 939 µM) | 10 µg/mL (≈ 31.3 µM)
